“And” between values parts separate entries of the source, which are not always exact repeats. Equal entries are not always repeated. Where two headings read alike, the source gives them in different places.
Legend:
[1] = cited from earlier work
[2] = tested on: HDL-C; settings: similar exposure-response analysis; cited from earlier work
[3] = tested on: LDL-C; settings: cited from earlier work
[4] = Metabolism; settings: separate studies
[5] = tested on: HDL-C; settings: dyslipidemic patients, alone or with statins; cited from earlier work
[6] = tested on: LDL-C; assay: LDL-C percent change from baseline, exposure-response; type: in vivo, human
How it was run: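 Arms were placebo or 30, 100 or 500 mg daily monotherapy, or 100 mg with simvastatin 40 mg, atorvastatin 20 mg or rosuvastatin 10 mg, for 12 weeks. LDL-C was measured by standard enzymatic assay at weeks 2, 4, 8 and 12. Percent change from baseline was modelled with placebo, statin and test-compound Emax terms on post hoc AUC, an interaction term, and time constant K. Covariates included baseline ApoA1.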

[7] = cited from earlier work; remark: listed apart in the source
[8] = ref J.G. Suico et al., unpublished data, cited from earlier work
[9] = tested on: HDL-C; assay: HDL-C percent change from baseline, exposure-response; type: in vivo, human; settings: for HDL-C increase as percent of the maximal effect: from EAUC50 and estimated AUC
How it was run: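 Dyslipidemic patients took placebo or 30, 100 or 500 mg daily for 12 weeks, or 100 mg plus simvastatin 40 mg, atorvastatin 20 mg or rosuvastatin 10 mg. HDL-C was measured by enzymatic assay at weeks 2, 4, 8 and 12. Percent change from baseline was fitted with placebo and statin terms plus a sigmoid Emax on each patient's post hoc steady-state AUC (EAUC50, Hill coefficient), with rate constant K.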

[10] = type: in vivo, human
[11] = tested on: LDL-C; settings: dyslipidemic patients, alone or with statins; cited from earlier work
[12] = Protein binding; type: in vitro ADME; settings: separate studies
[13] = Healthy subject studies of evacetrapib; type: in vivo, human; settings: 30-mg single dose, healthy subjects; data not shown
[14] = patients in the ILLUMINATE study; cited from earlier work
[15] = phase III formulation of anacetrapib
[16] = week 16–18, 4–6 weeks after last dose, monotherapy groups

Compound: COc1cc(F)c(C(C)C)cc1-c1ccc(C(F)(F)F)cc1CN1C(=O)O[C@H](c2cc(C(F)(F)F)cc(C(F)(F)F)c2)[C@@H]1C [anacetrapib]
- Increase of exposure with dose [1]: Less than dose-proportional
- AUC with high-fat meal vs fasted state [1, 15]: 7.5 fold
- AUC with low-fat meal vs fasted state [1, 15]: 2.2 fold
- Maximal effect on HDL-C [2]: 176%
- LDL-C reduction in combination with atorvastatin, kind of interaction [3]: pharmacologically independent
- Theoretical maximal LDL-C reduction ([3]; similar LDL-C model): 80%

Compound: Cc1cc(C)c2c(c1)[C@@H](N(Cc1cc(C(F)(F)F)cc(C(F)(F)F)c1)c1nnn(C)n1)CCCN2C[C@H]1CC[C@H](C(=O)O)CC1 [evacetrapib]
- Metabolism [4]: metabolized primarily by oxidative pathways
- Observed HDL-C increase [5]: up to 129%
- LDL-C response of evacetrapib and the statins, kind of interaction ([6]; coadministered with atorvastatin, simvastatin or rosuvastatin): pharmacologically independent
- AUC that produced half of maximum effect (EAUC50), LDL-C, population estimate (%SEE, 95% CI) ([6]; final LDL-C model): 4,230 (3.23%, 2,450 to 7,010) h·ng/ml
- Theoretical maximal mean LDL-C decrease (reduction) relative to baseline ([6]; final LDL-C model, printed as a reduction): 44.1%
- LDL-C at follow-up visit after discontinuation [6, 16]: returned to levels similar to those of the placebo group
- Safety and tolerability ([7]; administered alone or in combination with statins): safe and well tolerated
- Changes in mineralocorticoid levels or increases in systolic or diastolic blood pressure ([7]; dyslipidemic patients): did not cause any significant changes
- Half-life ([8]; healthy subject studies): ~40 h
- Increase of exposure with dose ([8]; healthy subjects, 10–600 mg dose range): less than dose-proportional
- HDL-C increase as percent of the maximal effect ([9]; 30 mg dose): ~ 30 % of the maximal effect
- HDL-C increase as percent of the maximal effect ([9]; 100 mg dose): ~50 % of the maximal effect
- HDL-C increase as percent of the maximal effect ([9]; 500 mg dose): ~80 % of the maximal effect
- Time course constant (K) of HDL-C response, population estimate (%SEE, 95% CI) ([9]; final HDL-C model): 0.00684 (7.43%, 0.00604–0.00791) hour^−1
- AUC that produced half of maximum effect (EAUC50), HDL-C, population estimate (%SEE, 95% CI) ([9]; final HDL-C model, at median baseline HDL 52.2 mg/dl): 5,380 (1.54%, 3,930–7,270) h·ng/ml
- Maximum effect (Emax) on HDL-C, population estimate (%SEE, 95% CI) ([9]; theoretical maximum at steady state, final HDL-C model): 177 (6.55%, 153–207) % change from baseline
- HDL-C at follow-up visit after discontinuation [9, 16]: returned to levels similar to those of the placebo group
- Increase of exposure with dose ([10]; 30–500 mg, dyslipidemic patients): less than dose-proportional
- Model-predicted population CL/F lower at CGCL 50 ml/minute than at 100 ml/minute ([10]; CGCL 50 vs 100 ml/minute): 10%
- Effect of dose on CL/F (covariate coefficient) ([10]; CL/F = 15.3 * (1+0.00105 * DOSE) * (1+0.00198 * (CGCL − 91.28)), DOSE in mg): 0.00105 (21.6%, 0.000726–0.00144)
- CL/F, estimated population value ([10]; dose 30 mg): 13.1 L/h
- CL/F, estimated population value ([10]; dose 100 mg): 17.0 L/h
- CL/F, estimated population value ([10]; dose 500 mg): 25.4 L/h
- Oral clearance (CL/F), population estimate (%SEE, 95% CI) ([10]; final population PK model): 15.3 (4.57%, 14.3–16.5) l/hour
- Peripheral volume of distribution (V3/F), population estimate (%SEE, 95% CI) ([10]; final population PK model): 827 (18%, 600.7–1,071) l
- Rate of absorption (Ka) ([10]; final population PK model, value fixed, not estimated): 0.3 hour^-1 and 0.3 (fixed) hour^-1
- Vd/F ([10]; human, plasma, oral): 228 L
- Observed LDL-C decrease [11]: up to 36%
- Protein bound [12]: > 99%
- AUC0–∞ increased after a high-fat meal relative to low-fat meal [13]: 41%
- AUC0–∞ reduced in the fasted state relative to low-fat meal [13]: 38%

Compound: CCOC(=O)N1c2ccc(C(F)(F)F)cc2[C@@H](N(Cc2cc(C(F)(F)F)cc(C(F)(F)F)c2)C(=O)OC)C[C@H]1CC [torcetrapib]
- Adverse cardiovascular events [14]: increased adverse cardiovascular events
